SR-BI uptake up: activators of SR-BI mediated DiI-HDL uptake, primary screen, ldlA[mSR-BI] CHO cells, DiI fluorescence; 3 h; 100 = double the neutral-control signal; activation, % at 12.5 µM; 320,000 tested, 0.096% active; AID 504775, 2011;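 active means mean replicate activation of at least 60% and every replicate at or above 60%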;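 further: 0% = median plate neutral-control signal and 100% = twice that signal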
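system = CHO ldlA[mSR-BI] cells, LDL receptor-null, SR-BI overexpressing | medium = Ham's F12 with 0.5% BSA, HEPES 25 mM, pH 7.4 | probe or stimulus = DiI-HDL 10 µg/mL | compound dosing = single-point compound dose | incubation = compound exposure 3 h, 37 °C | technique = DiI fluorescence, bottom read | read-out = cell-associated DiI fluorescence as measure of HDL uptake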
SR-BI DiI inh: inhibitors of SR-BI mediated HDL lipid uptake, primary screen, ldlA[mSR-BI] cells, fluorescence, single point; AID 488896, 2010; ldlA[mSR-BI] CHO cells, DiI-HDL uptake fluorescence, 3 h; inhibition, % at 12.5 µM; 320,000 tested, 0.96% active;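 active means mean replicate inhibition of at least 70% and a set share of replicates each scoring 70 or more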;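 further: 0% = median of neutral control wells and 100% = median of positive control wells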
ARNT-TACC3 inh: disruptors of ARNT/TACC3 protein interaction, primary screen, biochemical, AlphaScreen, single concentration; Transforming acidic coiled-coil-containing protein 3 (Homo sapiens), Q9Y6A5; AlphaScreen His-ARNT PAS-B/GST-TACC3 binding, luminescence; TACC3 fragment carries E629A point mutation; inhibition, % at 9.99 µM; 390,000 tested, 0.66% active; AID 623870, 2012;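 active means mean inhibition of replicates at least 50% and at least half of replicates each reaching 50%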;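 further: 0% = complete ARNT plus TACC3 wells and 100% = ARNT alone without TACC3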
Xi reactivation: activators of inactive X chromosome reactivation, primary screen, imaging, XiGFP fibroblasts, GFP high-content imaging, set 2. 360,000 tested, 0.055% active. AID 743238, 2013. XiGFP mouse fibroblasts, % GFP-positive cells imaging, 3 d; cells co-treated with 5-aza-dC sensitizer; scaled so ellipticine positive control = 100%. activation, % at 7.58 µM;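 active means mean normalized replicate activation at least 10% and every replicate at or above 10%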;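 further: 0% = median of on-plate neutral control wells and 100% = ellipticine 6 µM median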
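Material: SV40-immortalized XiGFP fibroblast cells, line 68-5-11 | Buffer or medium: DMEM containing 5-aza-dC | Dosing: One concentration, pinned | Times: 3 d treatment, 15 min room-temperature fixation | Controls: Ellipticine 6 µM positive control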
NSD2 inh: NSD2 histone methyltransferase inhibitors, primary screen, biochemical, AlphaScreen, single concentration, set 2; Histone-lysine N-methyltransferase NSD2 (Homo sapiens), O96028; NSD2 peptide methylation, 120 min; inhibition, % at 12.5 µM; 310,000 tested, 0.54% active; in the data active means inhibition above about 50%
sPLA2-III inh: human group III sPLA2 inhibitors, primary screen, biochemical, QFRET, BODIPY PC-A2 liposome substrate; Group 3 secretory phospholipase A2 (Homo sapiens), Q9NZ20; QFRET BODIPY PC-A2 liposome hydrolysis, fluorescence; inhibition, % at 12.2 µM; 370,000 tested, 0.56% active;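 active means inhibition above mean plus 3 SD of compounds lying within the high and low control bounds, cut at about 19% in these data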;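 further: 0% = median of test compound wells and 100% = no enzyme DMSO wells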
Target sequence (Q9NZ20 whole entry, looked up): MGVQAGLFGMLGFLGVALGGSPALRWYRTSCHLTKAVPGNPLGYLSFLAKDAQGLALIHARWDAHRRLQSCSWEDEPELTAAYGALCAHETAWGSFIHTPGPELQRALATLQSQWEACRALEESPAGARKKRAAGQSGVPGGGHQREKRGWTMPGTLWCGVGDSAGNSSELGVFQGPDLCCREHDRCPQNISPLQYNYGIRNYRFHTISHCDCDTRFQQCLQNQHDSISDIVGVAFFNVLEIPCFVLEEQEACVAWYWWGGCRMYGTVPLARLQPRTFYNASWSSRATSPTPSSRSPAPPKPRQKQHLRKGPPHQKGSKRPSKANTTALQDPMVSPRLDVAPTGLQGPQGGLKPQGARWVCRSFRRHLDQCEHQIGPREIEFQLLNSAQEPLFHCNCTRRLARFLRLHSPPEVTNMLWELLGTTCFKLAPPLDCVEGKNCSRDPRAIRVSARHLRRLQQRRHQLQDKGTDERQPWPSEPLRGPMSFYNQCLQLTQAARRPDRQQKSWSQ
sPLA2 confirm: human group III sPLA2 inhibitors, confirmation, biochemical, QFRET, triplicate. shares compounds with sPLA2-III inh. recombinant hGIII-sPLA2, BODIPY PC-A2 QFRET fluorescence. inhibition, % at 12.2 µM. 2,000 tested, 34% active. AID 743280, 2014;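 active means mean inhibition across triplicates above the hit cutoff set in the earlier primary screen, cut at about 19% in these data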;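 further: 0% = enzyme with DMSO and 100% = DMSO wells lacking enzyme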
BODIPY interf: 535nm fluorescence optical interference, confirmation, artefact control for HGIII-sPLA2 inhibitor project, biochemical, QFRET. shares compounds with sPLA2-III inh. BODIPY FL product fluorescence interference. inhibition, % at 12.2 µM. 2,000 tested, 8.5% active. AID 743282, 2014;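 active means average inhibition above the solvent-only control mean plus 3 SD, cut at about 6% in these data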;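 further: 0% = DMSO with substrate plus product and 100% = DMSO with substrate alone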
BODIPY interf DR: 535nm fluorescence optical interference, dose response, artefact control for HGIII-sPLA2 inhibitor project, biochemical, QFRET. BODIPY FL product fluorescence interference, cell-free. IC50, µM. shares compounds with sPLA2-III inh. AID 743455, 2014. 240 tested, under 10 active;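 active means IC50 at or below 10 µM; inactive means IC50 above 10 µM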
Active calls of the source: *; . = not tested or not shown. Rows were chosen to be rich in hits. Some 2% of all compounds tested hit in one or more screens of this group.

SMILES	SR-BI uptake up	SR-BI DiI inh	ARNT-TACC3 inh	Xi reactivation	NSD2 inh	sPLA2-III inh	sPLA2 confirm	BODIPY interf	others
Fc1ccc(C2CC(c3ccco3)=NN2c2ccccc2)cc1 (configuration not stated)	-5.0	5.0	0.4	.	0.9	1.5	.	.
CCC1(CC)Cc2ccccc2C(CC(=O)N2CCOCC2)=N1	-9.4	9.4	15.9	.	.	19.6*	18.6	-10.3
Cc1cccc(C)c1NC(=O)c1cccc2c1-c1ccccc1C2=O	23.7	-23.7	6.8	0.1	19.5	21.6*	3.8	-5.4
Cc1nn(-c2ccccc2)c(NC(=O)C(C)C)c(-c2ccccc2)c1=O	.	.	.	0.0	36.9	18.4	.	.
Cc1cc(C(=O)NNC(=S)Nc2ccccc2)nn1C	6.6	-6.6	.	0.0	0.0	28.6*	23.1*	-0.4
C[C@H]1CN([C@@H](C)CO)C(=O)Cc2cc(NS(C)(=O)=O)ccc2O[C@@H]1CN(C)C	.	.	-16.1	-1.0	.	.	.	.
COc1cccc(NC(=O)CN(C)C(=O)c2cn(-c3ccccc3)nc2-c2cccnc2)c1	19.0	-19.0	-0.6	0.0	-0.2	-4.2	.	.
CCN(CC)S(=O)(=O)c1ccc(OC)c(NS(=O)(=O)Cc2ccccc2)c1	-13.7	13.7	-6.3	0.0	-1.3	-3.6	.	.
C=CCNC(=O)COc1cc(C)ccc1C	24.3	-24.3	2.1	0.2	-1.8	19.6*	2.5	-8.8
CN(Cc1ccccc1)S(=O)(=O)c1ccc(NC(=O)C2CCCO2)cc1 (configuration not stated)	-2.9	2.9	-0.7	.	0.6	23.4*	-4.7	-13.8
Cc1cccc(/C=N/Nc2ccc3ccccc3n2)c1	-2.6	2.6	24.1	0.0	-3.1	22.6*	-20.2	-6.3
COc1ccc(-c2cc3c(=O)n(CC(=O)NCc4ccc(C)cc4)ncn3n2)cc1	5.3	-5.3	-2.1	0.1	.	-5.8	.	.
COc1ccc(Cl)cc1C(=O)NNC(=O)c1cccc(S(=O)(=O)N(C)C)c1	-4.4	4.4	3.7	0.4	-0.4	22.1*	-8.0	-6.1
COc1ccc(/C=N/n2cncn2)cc1Cn1cc([N+](=O)[O-])cn1	.	.	.	0.3	-1.5	-1.4	.	.
Cn1cc(/C=C2\SC(=S)N(N3CCOCC3)C2=O)c2ccccc21	-38.3	38.3	-4.0	0.0	-3.4	21.5*	6.0	-0.2
C=CCOCCN1C(=O)C2C(c3ccccc3)C=CC(c3ccccc3)C2C1=O (configuration not stated)	5.4	-5.4	.	.	-0.1	-19.8	.	.
CC(NC(=O)CN1CCOCC1)c1ccc(F)cc1 (configuration not stated)	7.1	-7.1	2.6	0.0	-1.2	20.6*	-5.1	-5.0
COc1ccc(C(=O)NC(=S)NNC(=O)c2ccc(NC(=O)C(C)C)cc2)cc1	.	.	35.2	0.0	1.3	25.9*	27.0*	-5.2

Assay outcomes as filed in PubChem BioAssay.
